This is an account of results in ChEMBL document CHEMBL1159049, “Novel small molecule bradykinin B1 receptor antagonists. Part 3: hydroxyurea derivatives” (Bioorg Med Chem Lett, 2010).

The structures appear in SMILES notation. Values after ≈ are worked out from the molar mass of the structure shown.

For one data set, the target named is T1, B1 bradykinin receptor (Homo sapiens, UniProt P46663).
T1 sequence (P46663 whole entry): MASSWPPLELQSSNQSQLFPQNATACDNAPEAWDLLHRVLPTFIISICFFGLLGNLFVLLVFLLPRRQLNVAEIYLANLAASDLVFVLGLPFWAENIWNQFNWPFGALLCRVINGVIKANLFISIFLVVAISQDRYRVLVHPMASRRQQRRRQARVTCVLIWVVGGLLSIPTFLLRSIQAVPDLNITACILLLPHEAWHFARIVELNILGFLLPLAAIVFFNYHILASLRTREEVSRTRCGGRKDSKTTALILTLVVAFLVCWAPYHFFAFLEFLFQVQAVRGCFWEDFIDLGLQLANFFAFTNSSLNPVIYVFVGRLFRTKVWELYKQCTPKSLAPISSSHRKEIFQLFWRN
Briefly: Antagonist activity at bradykinin B1 receptor in human IMR90 cells assessed as inhibition of des-Arg-bradykinin-mediated calcium mobilization. The format is functional, cell-based, IMR-90. The settings on record: in the assay text read “des-Arg-kallidin-mediated” for “des-Arg-bradykinin-mediated”. An outline of the steps: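 Human lung fibroblast IMR-90 cells pretreated with IL-1 beta; B1 receptor functional activity read as inhibition of DAKD-mediated calcium mobilization (CAM assay). Values are the numerical average of at least two experiments.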

Data set [1] is described as follows: Oral bioavailability in Wistar rat at 1 mg/kg. The format is ADME, organism-based. The settings on record: in vivo. Put shortly: (§1)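 Male Wistar rats dosed at 1 mg/kg iv (group 1) and 1 mg/kg po (group 2). Plasma aliquots precipitated with methanol containing a structural analogue as internal standard, then analyzed by HPLC-MS/MS for time/concentration values. PK parameters (terminal t1/2, CL, F) derived from these profiles.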

Data set [2] is described as follows: Half life in Wistar rat at 1 mg/kg, iv […]. The format is ADME, organism-based. As to conditions: in vivo. An outline of the steps: as §1
The nature of data set [3]: Clearance in Wistar rat at 1 mg/kg, iv […]. As to conditions: in vivo. The format is ADME, organism-based. An outline of the steps:
as §1

The nature of data set [4]: Metabolic stability in human liver microsomes after 1 hr. The settings on record: read-out: Stability. The format is ADME, Microsome. An outline of the steps: (§2)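 Incubation with human or rat liver microsomes for 1 h; percent parent remaining reported.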
A short description of data set [5]: Metabolic stability in rat liver microsomes after 1 hr. The settings on record: read-out: Stability. The format is ADME, Microsome. An outline of the steps:
as §2
For orientation: Microsomes from liver hold many membrane-bound enzymes, among them those of drug oxidation.

Data set [6] is described as follows: Aqueous Solubility in PBS buffer. The format is physicochemical.
A further data set relates to Hepatocyte. Briefly: Cytotoxicity against human hepatocytes. The format is cell-based. Put shortly: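 Cell viability in plateable cryopreserved human hepatocytes exposed to a range of concentrations up to 100 µM for 24 h at 37 °C; resazurin substrate, resorufin product detected by fluorimetry.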
A short description of data set [7]: Compound remaining in PBS buffer after 5 days. The format is physicochemical. As to conditions: read-out: Stability. Put shortly: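 Chemical stability: compound incubated in PBS buffer at 50 °C for 5 days; percent remaining determined.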
The nature of data set [8]: Apparent permeability from apical to basolateral side of human Caco-2 cell. The format is ADME, cell-based. An outline of the steps: (§3)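 Bidirectional permeability through Caco-2 cell monolayers; Papp measured apical-to-basolateral and basolateral-to-apical, with efflux ratio taken as B–A over A–B.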
The nature of data set [9]: Apparent permeability from basolateral to apical side of human Caco-2 cell. The format is ADME, cell-based. Put shortly: as §3
On the technique in general: Passage across Caco-2 layers is used to estimate intestinal permeability.

For another data set, the system named is Caco-2. Briefly: Ratio of permeability from basolateral to apical side to apical to basolateral side in human Caco-2 cells. The format is ADME, cell-based. An outline of the steps: as §3
The species named for the next data set is Homo sapiens. Put plainly: Protein binding in human plasma. The settings on record: read-out: PPB (converted).

For orientation: IC50 means the concentration that inhibits the measured activity by half. The bioavailability is dose-corrected exposure relative to a reference, in per cent. Read a high bioavailability as good availability. A word on the half-life: it is the time needed for the level to fall by half in the phase considered. Low readings indicate fast loss, high ones slow loss. In general, clearance refers to a measure of how efficiently the substance is removed, as volume per time. The low end stands for a low capacity for elimination, the high end for a high capacity for elimination. In the case of `Cc1nc(-c2c(F)cc(Cl)cc2-c2cnc([C@@H](C)NC(=O)N(C)O)c(F)c2)no1`, on B1 bradykinin receptor, the IC50 came out at 1.2 nM. This compound had a bioavailability in data set [1] of 8%. The compound further showed a half-life in data set [2] of 12 min. In addition, the clearance in [3] was 58 mL/min/kg.

Take `Cc1nc(-c2c(F)cc(Cl)cc2-c2cnc(CNC(=O)N(C)O)c(F)c2)no1`: the IC50 on B1 bradykinin receptor was 17 nM.

Take `Cc1nc(-c2c(F)cccc2-c2cnc([C@@H](C)NC(=O)N(C)O)c(F)c2)no1`: at B1 bradykinin receptor, the IC50 is 31 nM.

Turning to `Cn1nnc(-c2c(F)cc(Cl)cc2-c2cnc(CNC(=O)N(O)C3CCCCC3)c(F)c2)n1`, the IC50 at B1 bradykinin receptor was 3.9 nM.

Consider `CC(C)N(O)C(=O)NCc1ncc(-c2cc(Cl)cc(F)c2-c2nnn(C)n2)cc1F`, for which the IC50 on B1 bradykinin receptor amounted to 1 nM.

As for `Cn1nnc(-c2c(F)cc(Cl)cc2-c2cnc(CNC(=O)N(O)C(C)(C)C)c(F)c2)n1`, the IC50 at B1 bradykinin receptor was found to be 1.4 nM.

`CN(O)C(=O)NCc1ncc(-c2cc(Cl)cc(F)c2-c2nnn(C)n2)cc1F`: the IC50 on B1 bradykinin receptor is 17 nM.

As to `Cc1nc(-c2c(F)cc(Cl)cc2-c2cnc([C@@H](C)NC(=O)N(C)O)c(C)c2)no1`, at B1 bradykinin receptor, the IC50 was 3.6 nM.

With `Cc1nc(-c2c(F)cc(Cl)cc2-c2ccc(CNC(=O)N(C)O)cc2)no1`, the IC50 on B1 bradykinin receptor was more than 100 nM.

Turning to `Cn1nnc(-c2c(F)cc(Cl)cc2-c2cnc(CNC(=O)NO)c(F)c2)n1`, the IC50 on B1 bradykinin receptor came to 59 nM.

What is called solubility is how much of the substance goes into solution per volume. The term Papp A→B denotes the apparent permeability from the apical to the basolateral side of a cell layer. Broadly, the Papp B→A is how fast a substance crosses the layer from the basolateral side. In the case of `Cn1nnc(-c2c(F)cc(Cl)cc2-c2cnc(CNC(=O)N(O)C3CCC(F)(F)CC3)c(F)c2)n1`, at B1 bradykinin receptor, the IC50 came to 0.19 nM. Moreover, the bioavailability in data set [1] was found to be 78%. For the same compound, the results for the remaining at 1 h in data set [4] and in [5] were 61% and 84%, respectively. Also, the solubility in data set [6] is 39 µM (≈ 20 µg/mL). Moreover, the Activity entry in the data set with Hepatocyte is “Non-toxic”. In addition, in [7], the remaining at 120 h was more than 99%. In addition, in [8], the Papp A→B was 24 ×10⁻⁶ cm/s. For the same compound, the Papp B→A in [9] was 43 ×10⁻⁶ cm/s. The Ratio with Caco-2 was less than 3. Besides, the half-life in [2] was found to be 47 min. This compound also came in with a clearance in data set [3] of 13 mL/min/kg. Moreover, in the data set filed under Homo sapiens, the fraction unbound is 0.013.

Take `Cn1nnc(-c2c(F)cc(Cl)cc2-c2cnc(CNC(=O)N(O)C(CF)CF)c(F)c2)n1`: the IC50 at B1 bradykinin receptor is 0.5 nM. In data set [1], this compound yielded a bioavailability of 86%. In data set [2], the half-life was determined as 80 min. Moreover, in data set [3], the clearance amounted to 8 mL/min/kg.

For the compound `Cc1nc(-c2c(Cl)cc(Cl)cc2-c2cnc([C@@H](C)NC(=O)N(C)O)c(F)c2)no1`, the IC50 at B1 bradykinin receptor is 2.3 nM.

As for `Cc1nc(-c2c(F)cc(Cl)cc2-c2ccc(CNC(=O)N(C)O)c(F)c2)no1`, the IC50 at B1 bradykinin receptor turned out to be 32 nM.

As to `Cn1nnc(-c2c(F)cc(Cl)cc2-c2cnc(CNC(=O)N(O)C3CCCC3)c(F)c2)n1`, the IC50 on B1 bradykinin receptor was determined as 0.8 nM.

For `CCN(O)C(=O)NCc1ncc(-c2cc(Cl)cc(F)c2-c2nnn(C)n2)cc1F`, the IC50 at B1 bradykinin receptor is 4.6 nM.
